Activity calls are given as the source filed them. No cut-off for these calls is given here.
Key:
[1] = species on record: Oryctolagus cuniculus; experiment: Inhibition of chymotrypsin-like activity of rabbit 20s proteasome beta5 subunit using Suc-Leu-Leu-Val-Tyr-AMC as substrate at 10 uM after 1 hr by fluorescence assay
Outline: (§1)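 Purified rabbit 20S proteasome at 1 nM, with or without compound, incubated 1 h at 37 °C in 50 mM Tris-HCl pH 7.6 with fluorogenic AMC peptide: 20 µM […] (CT-L), Bz-Val-Gly-Arg-AMC (T-L) or Z-Leu-Leu-Glu-AMC (PGPH-L).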

[2] = Inhibition of chymotrypsin-like activity of rabbit 20s proteasome beta5 subunit using Suc-Leu-Leu-Val-Tyr-AMC as substrate after 1 hr by fluorescence assay; design: species or system Oryctolagus cuniculus
[3] = Inhibition of postglutamyl-peptide-hydrolysis-like activity of rabbit 20s proteasome beta1 subunit using benzyloxycarbonyl Z-Leu-Leu-Glu-AMC as substrate after 1 hr by fluorescence assay; design: species or system Oryctolagus cuniculus; outline: as §1
[4] = test system: MDA-MB-468; experiment: Cytotoxicity against human MDA-MB-468 cells assessed as decrease in cell survival after 120 hrs by MTT assay; assay type: functional, cell-based
Outline: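 MDA-MB-468 cells (DMEM, 10% FBS, penicillin/streptomycin, 37 °C, 5% CO2) attached overnight, then exposed 120 h to varying inhibitor concentrations; medium replaced with complete medium containing 1 mg/ml MTT for 3 h at 37 °C, DMSO solubilisation, absorbance at 540 nm. IC50 from a four-parameter curve fit of % inhibition versus concentration.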

[5] = Inhibition of trypsin-like activity of rabbit 20s proteasome beta2 subunit using Bz-Val-Gly-Arg-AMC as substrate after 1 hr by fluorescence assay; design: species or system Oryctolagus cuniculus; outline: as §1
[6] = species on record: Oryctolagus cuniculus; experiment: Reversible inhibition of chymotrypsin-like activity of rabbit 20s proteasome beta5 subunit assessed as residual activity at 10 uM after 2 hrs by dialysis method relative to control
[7] = species on record: Oryctolagus cuniculus; experiment: Reversible inhibition of chymotrypsin-like activity of rabbit 20s proteasome beta5 subunit assessed as residual activity at 10 uM after 20 mins by dialysis method relative to control
[8] = molecular target: T1, Proteasome Macropain subunit MB1 (Homo sapiens) (UniProt P28074); experiment: (§2) Inhibition of chymotrypsin-like activity of proteasome beta5 subunit in human MDA-MB-468 cells using Suc-Leu-Leu-Val-Tyr-AMC as substrate after 2 hrs by fluorescence assay; assay type: cell-based
T1 sequence (whole entry): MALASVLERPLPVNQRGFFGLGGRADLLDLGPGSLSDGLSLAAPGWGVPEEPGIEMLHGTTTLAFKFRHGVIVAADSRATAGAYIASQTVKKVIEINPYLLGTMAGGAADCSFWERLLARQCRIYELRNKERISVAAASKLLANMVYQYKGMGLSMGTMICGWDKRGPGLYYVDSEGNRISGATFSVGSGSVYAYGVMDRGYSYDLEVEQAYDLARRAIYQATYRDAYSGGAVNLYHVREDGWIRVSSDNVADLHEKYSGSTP

[9] = molecular target: T2, Proteasome Macropain subunit MB1 (Homo sapiens, UniProt P28074); experiment: as §2; assay type: cell-based
T2 sequence (P28074 whole entry): T1 sequence (whole entry)

[10] = species on record: Oryctolagus cuniculus; experiment: Covalent binding affinity to rabbit 20s proteasome beta5 subunit assessed as modification of TTTLAFK peptide after 30 mins by LC-MS/MS analysis
Outline: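 Purified rabbit 20S proteasome (1 nM) incubated with inhibitor in 50 mM Tris-HCl pH 7.6 for 30 min at room temperature; acetonitrile added, then trypsin (enzyme:substrate 1:50) digestion for 4 h at 37 °C; peptides concentrated, C18 tip-extracted, then LC/MS-MS checking the N-terminal Thr-1 TTTLAFK peptide for modification versus vehicle (DMSO).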

[11] = species on record: Oryctolagus cuniculus; experiment: Reversible inhibition of chymotrypsin-like activity of rabbit 20s proteasome beta5 subunit at 2.5 uM after 18 hrs by dialysis method

Compound	IC50 [2]	other results
CC(C)N(Cc1nc(-c2ccccc2)no1)C(=O)COc1ccc(C(=O)OC(C)(C)C)cc1		inhibition [1]: inactive
Cc1ccc(OCC(=O)N(C)Cc2nc(-c3ccc(C)cc3)no2)cc1	29.9 µM	
Cc1ccc(OCC(=O)N(Cc2nc(-c3ccc(C)cc3)no2)C(C)(C)C)cc1		inhibition [1]: inactive
CC(C)N(Cc1nc(-c2ccccc2)no1)C(=O)COc1ccccc1	6.2 µM	
CC(C)N(Cc1nc(-c2ccc(C(F)(F)F)cc2)no1)C(=O)COc1ccc(C(F)(F)F)cc1	2.53 µM	
Cc1ccc(CNC(=O)N(Cc2nc(-c3ccccc3)no2)C(C)C)cc1		inhibition [1]: inactive
Cc1ccc(OCC(=O)N(Cc2nc(-c3ccccc3)no2)C(C)C)cn1	4 µM	
CC(C)N(Cc1nc(-c2ccccc2)no1)C(=O)COc1ccc(O)cc1	10.1 µM	
CC(C)N(Cc1nc(-c2cccnc2)no1)C(=O)COc1ccc(F)cc1	1.93 µM	
Cc1ccc(NCC(=O)N(Cc2nc(-c3ccccc3)no2)C(C)C)cc1	5.67 µM	
CC(C)N(Cc1nc(-c2ccc(C(F)(F)F)cc2)no1)C(=O)COc1ccc(Cl)cc1	1.41 µM	
Cc1ccccc1OCC(=O)N(Cc1nc(-c2ccccc2)no1)C(C)C		inhibition [1]: inactive
Cc1ccc(OCC(=O)N(Cc2nc(-c3ccc(C)cc3)no2)CC(C)C)cc1	2.37 µM	
CC(C)N(Cc1nc(-c2ccccc2)no1)C(=O)COc1ccc(C(=O)O)cc1		inhibition [1]: inactive
Cc1ccc(OCC(=O)N(CCc2nc(-c3ccccc3)no2)C(C)C)cc1		inhibition [1]: inactive
CC(C)N(Cc1nc(-c2ccccc2)no1)C(=O)COc1ccc(-c2ccccc2)cc1		inhibition [1]: inactive
Cc1cccc(OCC(=O)N(Cc2nc(-c3ccccc3)no2)C(C)C)c1		inhibition [1]: inactive
CC(C)N(Cc1nc(-c2ccccc2)no1)C(=O)COc1ccc2cc(Br)ccc2c1		inhibition [1]: inactive
CC(C)N(Cc1nc(-c2cccnc2)no1)C(=O)COc1ccccc1	2.71 µM	
Cc1ccc(OCC(=O)N(Cc2nc(-c3ccccn3)no2)C(C)C)cc1	3.75 µM	
CCN(Cc1nc(-c2ccc(C)cc2)no1)C(=O)COc1ccc(C)cc1	6.04 µM	
Cc1ccc(OCC(=O)N(Cc2nc(-c3ccc(C)cc3)no2)C2CC2)cc1		inhibition [1]: inactive
CC(=O)N[C@@H](CSC(=O)[C@]1([C@@H](O)C(C)C)NC(=O)[C@H](C)[C@@H]1O)C(=O)O		inhibition [11]: inactive; Activity [10]: Active
Cc1ccc(-c2noc(CN(C(=O)COc3ccccc3)C(C)C)n2)cc1	8.5 µM	
Cc1ccc(OCC(=O)NCc2nc(-c3ccc(C)cc3)no2)cc1		inhibition [1]: inactive
CC(C)N(Cc1nc(-c2cccnc2)no1)C(=O)COc1ccc(C(C)(C)C)cc1	46.5 µM	
CC(C)N(Cc1nc(-c2ccc(C(F)(F)F)cc2)no1)C(=O)COc1ccccc1	11.2 µM	
CC(C)N(Cc1nc(-c2ccccc2)no1)C(=O)COc1ccc(F)cc1	10.1 µM	
CC(C)N(Cc1nc(-c2ccccc2)no1)C(=O)CCc1ccc(C(F)(F)F)cc1	53.5 µM	

The remaining molecules from weak to strong by IC50 [2], led by results:

IC50 [2]	Compound	other results
1.36 µM	CC(C)N(Cc1nc(-c2cccnc2)no1)C(=O)COc1ccc(C2CCCCC2)cc1	
1.27 µM	CCCc1ccc(OCC(=O)N(Cc2nc(-c3ncccn3)no2)C(C)C)cc1	
1.12 µM	Cc1ccc(-c2noc(CN(C(=O)COc3ccc(Cl)cc3)C(C)C)n2)cc1	
1.08 µM	Cc1ccc(-c2noc(CN(C(=O)COc3ccc(C(F)(F)F)cc3)C(C)C)n2)cc1	
1.07 µM	CC(C)N(Cc1nc(-c2ccc(Cl)cc2)no1)C(=O)COc1ccc(Cl)cc1	
0.98 µM	CC(C)N(Cc1nc(-c2cccnc2)no1)C(=O)COc1ccc(O)cc1	
0.97 µM	Cc1ccc(OCC(=O)N(Cc2nc(-c3ccc(C(F)(F)F)cc3)no2)C(C)C)cc1	
0.94 µM	CC(C)N(Cc1nc(-c2ccc(Cl)cc2)no1)C(=O)COc1ccc(C(F)(F)F)cc1	
0.6 µM	Cc1ccc(OCC(=O)N(Cc2nc(-c3ccc(C)cc3)no2)C(C)C)cc1	IC50 [3]: > 100 µM; Activity [6]: 100%; Activity [7]: > 70%; inhibition [8]: Dose-dependent effect; IC50 [9]: 3.5 µM; Activity [4]: Active; IC50 [5]: > 100 µM; Activity [10]: inactive
0.51 µM	CC(C)N(Cc1nc(-c2ccccc2)no1)C(=O)COc1ccc(Cl)cc1	
0.45 µM	Cc1ccc(OCC(=O)N(Cc2nc(-c3ccc(Cl)cc3)no2)C(C)C)cc1	
0.44 µM	CC(C)c1ccc(OCC(=O)N(Cc2nc(-c3cccnc3)no2)C(C)C)cc1	
0.43 µM	CCCCCCc1ccc(OCC(=O)N(Cc2nc(-c3cccnc3)no2)C(C)C)cc1	
0.43 µM	CC(C)N(Cc1nc(-c2ccccc2)no1)C(=O)COc1ccc(C(F)(F)F)cc1	
0.379 µM	CC(C)N(Cc1nc(-c2cccnc2)no1)C(=O)c1cc2ccccc2o1	
0.37 µM	Cc1ccc(OCC(=O)N(Cc2nc(-c3ccncc3)no2)C(C)C)cc1	
0.31 µM	Cc1ccc(OCC(=O)N(Cc2nc(-c3ccccc3)no2)C(C)C)cc1	
0.273 µM	CCCc1ccc(OCC(=O)N(Cc2nc(-c3ccc(C)cc3)no2)C(C)C)cc1	
0.26 µM	CCc1ccc(OCC(=O)N(Cc2nc(-c3ccccc3)no2)C(C)C)cc1	
0.22 µM	Cc1ccc(OCC(=O)N(Cc2nc(-c3cccnc3)no2)C(C)C)cc1	
0.14 µM	CC(C)N(Cc1nc(-c2cccnc2)no1)C(=O)COc1ccc(Cl)cc1	
0.14 µM	CC(C)Cc1ccc(OCC(=O)N(Cc2nc(-c3cccnc3)no2)C(C)C)cc1	
0.12 µM	CCCCCc1ccc(OCC(=O)N(Cc2nc(-c3cccnc3)no2)C(C)C)cc1	
0.107 µM	CCCCc1ccc(OCC(=O)N(Cc2nc(-c3cnccn3)no2)C(C)C)cc1	
0.105 µM	CCCc1ccc(OCC(=O)N(Cc2nc(-c3cnccn3)no2)C(C)C)cc1	
0.099 µM	CCc1ccc(OCC(=O)N(Cc2nc(-c3cccnc3)no2)C(C)C)cc1	
0.039 µM	CCCCc1ccc(OCC(=O)N(Cc2nc(-c3cccnc3)no2)C(C)C)cc1	
0.027 µM	CCCc1ccc(OCC(=O)N(Cc2nc(-c3cccnc3)no2)C(C)C)cc1	IC50 [3]: > 100 µM; Activity [4]: Active; IC50 [5]: > 100 µM

Source: ChEMBL document CHEMBL2346591, “Oxadiazole-isopropylamides as potent and noncovalent proteasome inhibitors” (J Med Chem, 2013)
